Screens: PubChem, several laboratories
ANO1 block: mouse TMEM16A channel inhibition, primary screen. AID 588511. hit rate 1.2% among 310,000. HEK293 TMEM16A/YFP iodide influx fluorescence, ionomycin. normalized B-score (activity score, 25-100; higher = stronger inhibition) at 10 µM;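 active = ratio plate-corrected score three or more library SD toward inhibition, starting fluorescence score within five deviations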;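 also: score derived from kinetic fluorescence span divided by baseline fluorescence per well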
DNA FID counter: displaces DNA intercalator in HCV helicase counter-screen | DNA fluorescent intercalator displacement, fluorescence | inhibition, % at 7.9 µM | hit rate 0.17% among 290,000; in the data active = inhibition above about 37%;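 also: 0% = vehicle and 100% = reference compound; higher means more ethidium bromide displaced from hairpin DNA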
TMEM16A act: activates or potentiates the mouse TMEM16A chloride channel; AID 623877; Q8BHY3; B-score at 10 µM; HEK293 TMEM16A/YFP-H148Q/I152L, iodide quench fluorescence; hits give low values; hit rate 0.3% among 340,000;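 active = fluorescence-ratio B-score plate-corrected deviation score at least 3 library SD below zero, with starting fluorescence score within 5 deviations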;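 also: channel opened by trigger with iodide after compound preincubation; score built on the fluorescence ratio of max minus min over baseline; more negative score means more quench and so TMEM16A activation or potentiation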
SR-BI HDL uptake: blocks mouse SR-BI lipid uptake from DiI-HDL. hit rate 0.96% among 320,000. inhibition, % at 12.5 µM. Q61009. ldlA[mSR-BI] CHO cells, DiI-HDL uptake fluorescence, 3 h;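 active = mean replicate inhibition of at least 70% and a set share of replicates each scoring 70 or more; inconclusive = meets just one of the two criteria; inactive = fails both criteria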;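 also: 0% = median of neutral control wells and 100% = median of positive control wells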
Kir21 inh: Kir2.1 (mouse) channel inhibition. hit rate 0.85% among 310,000. HEK293-Kir2.1, FluxOR thallium flux fluorescence; hits give low values. B-score at 10 µM. P35561;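 active = fluorescence ratio B-score at or below minus 3 SD of library scores, with starting-brightness B-score within 2 SD, cut at about -4.2 in these data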;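 also: channel flux triggered by added potassium and thallium sulfate stimulus; B-score of peak minus minimum fluorescence over baseline after thallium stimulus; more negative B-score means stronger Kir2.1 block with less thallium influx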
Target sequence (P35561 whole entry, looked up): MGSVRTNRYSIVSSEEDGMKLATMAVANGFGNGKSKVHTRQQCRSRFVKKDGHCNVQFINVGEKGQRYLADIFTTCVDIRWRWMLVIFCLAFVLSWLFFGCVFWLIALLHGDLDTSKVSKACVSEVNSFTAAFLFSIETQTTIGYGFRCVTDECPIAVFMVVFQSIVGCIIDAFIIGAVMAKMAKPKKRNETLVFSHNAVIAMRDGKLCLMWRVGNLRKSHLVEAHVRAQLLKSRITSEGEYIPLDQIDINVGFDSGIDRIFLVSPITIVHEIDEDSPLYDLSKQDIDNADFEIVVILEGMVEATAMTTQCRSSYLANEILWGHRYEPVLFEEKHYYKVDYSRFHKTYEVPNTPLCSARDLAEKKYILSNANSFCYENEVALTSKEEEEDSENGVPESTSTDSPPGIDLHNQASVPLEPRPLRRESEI
SR-BI uptake up: activators of SR-BI mediated HDL lipid uptake; CHO ldlA[mSR-BI] cells, DiI-HDL uptake fluorescence, 3 h; 100 = double the neutral-control signal; activation, % at 12.5 µM; hit rate 0.096% among 320,000; AID 504775;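 active = mean replicate activation of at least 60% and every replicate at or above 60%; inconclusive = mean or all-replicate condition met, but not both; inactive = mean below 60% and not all replicates reaching 60%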;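 also: 0% = median plate neutral-control signal and 100% = twice that signal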
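Test system: SR-BI-overexpressing, LDLR-lacking CHO cells; Also added: labelled HDL, 10 µg/mL; Measured by: bottom-read cell fluorescence after medium removal, ex 550/em 595 nm; Timing: 3 h uptake period with compound, 37 °C; Buffer or medium: F12, 0.5% BSA, 25 mM HEPES; Doses: single compound concentration, delivered by pin transfer.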
Active calls of the source: *; i = inactive; ? = inconclusive; . = not tested or not shown. Only some compounds are listed: those with a hit (about 3% of all), similar ones and a draw of the others.

SMILES	ANO1 block	DNA FID counter	TMEM16A act	SR-BI HDL uptake	Kir21 inh	SR-BI uptake up
FC(F)(F)c1cccc(NC(=S)NCc2ccccn2)c1	i	4	i	-10	-0.84	10
COc1ccccc1Nc1nc(-c2ccc3c(c2)NC(=O)CO3)cs1	i	-11	i	78*	0.05	-78
S=C(NNc1ccnc2cc(Cl)ccc12)Nc1ccccc1Cl	25*	-2	i	89*	1.2	-89
CC1CC(C)CN(CCCNC(=O)CCC(=O)N2CC(C)Oc3ccccc32)C1 (configuration not stated)	i	4	i	-10	-0.55	10
C=CC[n+]1c(-c2ccccc2)csc1NC(C)(C)C	i	0	i	-12	-1.2	12
N=c1c(C(=O)NCCN2CCOCC2)cc2c(=O)n3ccccc3nc2n1Cc1ccc(F)cc1	i	23	i	4	0.94	-4
N#CC(c1cccc(Cl)c1)c1ccc2c(C(F)(F)F)cc(C(F)(F)F)nc2n1 (configuration not stated)	100*	2	-4.8*	117*	-1.4	-117
O=C(Cc1ccc(Cl)cc1Cl)Nc1ccncc1Cl	25*	-12	i	-7	-0.04	7
COc1cc([N+](=O)[O-])ccc1NC(=O)Nc1nc2c(s1)CCCC2	i	5	i	72*	1.6	-72
C#CCOCCOCCOCCNc1nc(N2CCN(C(=O)CCCCCCCCCCNC(=O)[C@@H](CCSC)n3cc(CCO)nn3)CC2)nc(N2CCN(C(=O)CCCCCCCCCCNC(=O)[C@H](CCCN=C(N)N)n3cc(C[C@@H](C)CC)nn3)CC2)n1	100*	.	-26*	9	.	-9
CCOC(=O)c1c(S(=O)(=O)N2CCC(C)CC2)c(C)n(C)c1C	i	-26	i	-5	-1	5
CCOc1ccc(CCNC(=O)CSc2nn(-c3ccc(C)c(Cl)c3)c(=S)s2)cc1OCC	i	-8	-6*	55	0.22	-55
COc1ccc(NC(=O)C2CCN(C(=O)C3CC(=O)N(c4ccc(C)cc4)C3)CC2)c(OC)c1 (configuration not stated)	i	-43	i	79*	0.08	-79
CC(C)(C)NCC(=Cc1ccccc1)C(=O)c1ccccc1	.	.	i	9	.	-9
Cc1cc(N2CCN(C)CC2)nc2ccc(NC(=S)N3CCN(c4ccc(F)cc4)CC3)cc12	i	6	i	.	-0.09	.
O=C(Nc1nc(-c2cccs2)cs1)c1ccc(Cl)s1	25*	7	i	43	0.93	-43
O=C(COC(=O)/C=C/c1cc(Br)ccc1F)Nc1ccc2[nH]c(=O)[nH]c2c1	i	.	i	3	-0.69	-3
CC(NC(=O)c1cccc(S(=O)(=O)N(C)c2ccccc2)c1)c1cccnc1 (configuration not stated)	.	.	i	1	.	-1
O=C(COC(=O)c1ccccc1F)NC(=O)NC1CCCC1	.	.	i	-5	.	5
CC(=O)Nc1ccc(C(=O)N/N=C/c2cc(Br)cc(Br)c2O)cc1	i	0	i	135*	1.8	-135
CCCc1cc(=O)[nH]c(SCc2cc(C(=O)OC)c(C)o2)n1	i	-20	i	-13	-1.6	13
O=C(NCCCCNC(=O)c1ccccc1F)c1ccccc1F	i	-1	i	75*	1.7	-75
CCN(CC)c1ccc(/C=N/Nc2nc3ccccc3[nH]2)c(O)c1	i	-7	i	114*	0.09	-114
CCNC(=O)NC(=O)C(C)OC(=O)C(C)(C)Oc1ccc(Cl)cc1 (configuration not stated)	i	-24	i	-10	-5.3*	10
Cc1ccc(NC(=O)CN(C)C(=O)c2cccc(Br)c2)cc1	i	-14	i	-11	-0.23	11
SMILES	ANO1 block	DNA FID counter	TMEM16A act	SR-BI HDL uptake	Kir21 inh	SR-BI uptake up
CCOC(=O)C[C@H]1c2cc(F)ccc2S(=O)(=O)N1c1ccccc1	i	.	i	-11	-5*	11
CC[C@@]12C(=O)N(c3cccc(Br)c3)C(=O)N1[C@H](c1ccc(F)cc1)[C@@H]1C(=O)N(C3CCCCC3)C(=O)[C@@H]12	i	.	i	9	-0.91	-9
COc1ccc(NC(=O)C2CCC(C)(C(=O)O)C2(C)C)cc1 (configuration not stated)	i	2	i	.	-1.3	.
COc1ccc(C[C@H]2CN3C(=NC[C@@H]3C(C)C)N2CCNC(=O)CCC2CCCCC2)cc1	i	12	i	-31	-6.3*	31
CCOC(=O)C1=C(O)/C(=C/c2ccc(OCC(=O)O)c(OC)c2)SC1=Nc1ccc(OCC)cc1	i	-24	i	-6	1.4	6
Cc1cccc(NC2=Nc3ccccc3N3C2=Nc2c(c(C)nn2-c2ccccc2)C3c2ccc(O)c(O)c2)c1 (configuration not stated)	i	-7	i	103*	-1.7	-103
N#Cc1sc2nc(-c3cccs3)cc(-c3ccccc3)c2c1N	i	-17	i	84*	-0.15	-84
Oc1ccccc1-c1cc(-c2ccc3c(c2)OCCO3)n[nH]1	i	-7	i	78*	-0.88	-78
C=CCn1c2ccccc2c(=O)c2cc(C#Cc3cc(OC)cc(OC)c3)ccc21	.	.	i	87*	.	-87
O=C(c1ccc(OC2CCN(CCCc3ccccc3)CC2)cc1)N1CCCC1	i	11	i	26	-5.9*	-26
CCC1(CC)NC(=O)N(CC(=O)OCc2nc3cc(C(=O)OC)ccc3c(=O)[nH]2)C1=O	.	.	i	12	.	-12
COc1ccc(-c2noc(-c3ccccc3C(=O)Nc3cccnc3)n2)cc1	i	0	i	.	-2.2	.
